ChEMBL document CHEMBL1145060, “Synthesis and evaluation of pharmacological properties of novel annelated 2,3-benzodiazepine derivatives” (2003)

Experiments:
[1] = Anticonvulsant activity against Audiogenic seizures in DBA/2 mice was observed in tonic phase after intraperitoneal injection; format: functional; details: Mus musculus, ip
Procedure, shortened: (§1)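 Compound given intraperitoneally to DBA/2 mice 30 min before audiogenic seizure testing; clonic and tonic phases scored. ED50 (μmol/kg) with 95% confidence limits calculated by Litchfield and Wilcoxon.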

[2] = Anticonvulsant activity against Audiogenic seizures in DBA/2 mice was observed in clonic phase after intraperitoneal injection; format: functional; details: Mus musculus, ip; procedure, shortened: as §1
[3] = Anticonvulsant activity against Audiogenic seizures in DBA/2 mice was observed in clonic phase after pretreatment with Aniracetam; format: functional; details: Mus musculus
Procedure, shortened: (§2)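 Audiogenic seizure test in DBA/2 mice, clonic and tonic phases; aniracetam 50 nmol given icv 60 min before testing, together with ip compound. ED50 with 95% confidence limits by Litchfield and Wilcoxon method.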

[4] = Anticonvulsant activity against Audiogenic seizures in DBA/2 mice was observed in tonic phase after pretreatment with Aniracetam; format: functional; details: Mus musculus; procedure, shortened: as §2
[5] = Anticonvulsant activity against AMPA-induced seizures in DBA/2 mice was observed in clonic phase after intraperitoneal injection; format: functional, Mus musculus
Procedure, shortened: (§3)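 DBA/2 mice given compound intraperitoneally, then challenged with AMPA to induce seizures; clonic and tonic phases scored separately. ED50 (μmol/kg) with 95% confidence limits by Litchfield and Wilcoxon method.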

[6] = Anticonvulsant activity against PTZ induced seizures was observed in mice after intraperitoneal injection; format: functional; details: Mus musculus, ip
Procedure, shortened: (§4)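 Swiss mice dosed ip 45 min before seizure induction by maximal electroshock (MES) or pentylenetetrazole (PTZ). ED50 (μmol/kg) with 95% confidence limits by Litchfield and Wilcoxon method.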

[7] = Anticonvulsant activity against in MES was observed in mice after intraperitoneal injection; format: functional; details: Mus musculus, ip; procedure, shortened: as §4
[8] = Anticonvulsant activity against AMPA-induced seizures in DBA/2 mice was observed in tonic phase after intraperitoneal injection; format: functional; details: Mus musculus, ip; procedure, shortened: as §3
[9] = Mus musculus, ip, read-out: ED50

Row | SMILES | ED50 [1] [µmol/kg] | ED50 [2] [µmol/kg] | ED50 [3] [µmol/kg] | ED50 [4] [µmol/kg] | ED50 [5] [µM/kg] | ED50 [5, 9] [µmol/kg] | ED50 [6] [µmol/kg] | ED50 [7] [µmol/kg] | ED50 [8] [µmol/kg]
1 | COc1cc2c(cc1OC)C(c1ccc([N+](=O)[O-])cc1)=Nn1c(n[nH]c(=O)c1=O)C2 | 25.7 | 60 |  |  |  |  |  |  | 
2 | COc1cc2c(cc1OC)C(c1cccc(N)c1)=Nn1c(n[nH]c(=O)c1=O)C2 | 57.7 | 74.5 |  |  |  |  |  |  | 
3 | COc1cc2c(cc1OC)C(c1ccc(Br)cc1)=Nn1c(O)nnc1C2 | 1.34 | 3.65 | 18.6 | 7.87 | 17.7 | 17.7 | 13.8 | 5.93 | 
4 | CC1=NN=C(c2ccc(N)cc2)c2cc3c(cc2C1)OCO3 [GYKI-52466] |  |  |  | 100 |  | 57.5 |  |  | 
5 | COc1cc2c(cc1OC)C(c1ccc(Br)cc1)=Nn1c(n[nH]c(=O)c1=O)C2 | 54.6 | 76.6 |  |  |  |  |  |  | 
6 | COc1cc2c(cc1OC)C(c1ccc(N)cc1)=NNC(=O)C2 |  | 15 |  | 56.2 |  |  |  |  | 25
7 | COc1cc2c(cc1OC)C(c1cccc([N+](=O)[O-])c1)=Nn1c(n[nH]c(=O)c1=O)C2 | 88.9 | > 120 |  |  |  |  |  |  | 
8 | CC(=O)N1N=C(c2ccc(N)cc2)c2cc3c(cc2C[C@H]1C)OCO3 [TALAMPANEL] | 9.7 |  |  |  |  | 44.2 | 56.3 | 28.8 | 
9 | COc1cc2c(cc1OC)C(c1ccc(Cl)cc1)=Nn1c(n[nH]c(=O)c1=O)C2 | 33 | 37.4 |  |  |  |  |  |  | 
10 | COc1cc2c(cc1OC)C(c1ccc(F)cc1)=Nn1c(n[nH]c(=O)c1=O)C2 | 28 | 39.2 |  |  |  |  | 63.2 | 37.8 | 
11 | COc1cc2c(cc1OC)C(c1ccc(Cl)cc1)=Nn1c(O)nnc1C2 | 14.1 | 28.8 | 87.8 | 71.8 | 46.8 | 46.8 | 33.1 |  | 
12 | COc1cc2c(cc1OC)C(c1ccc(N)cc1)=Nn1c(n[nH]c(=O)c1=O)C2 | 52.8 | 59.3 |  |  |  |  |  |  | 
13 | COc1cc2c(cc1OC)C(c1ccccc1)=Nn1c(n[nH]c(=O)c1=O)C2 | 17.9 | 33.6 |  |  |  |  | 57.6 | 36.6 | 
